For test [1], the target named is Protein kinase C alpha type (Homo sapiens, UniProt P17252). The test is described as follows: Inhibition of [3H]PDBu binding to recombinant protein kinase C alpha was determined at pH 7.4, 37 degree C for 5 min. In short, it runs like this: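 PKCα displacement of [3H]PDBu in 50 mM Tris-HCl, 100 μg/ml phosphatidylserine, 4 mg/ml bovine IgG and 0.1 mM CaCl2, with a range of competitor concentrations. After incubation, chilled 7 min and 35% PEG added, then 10 min on ice and spun at 4 °C. Pellet bound radioactivity counted. Nonspecific binding measured with 64 μM unlabeled PDBu. Expressed as Ki.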

Test [2] has as its target T1, Protein kinase C delta type (Homo sapiens, UniProt Q05655). The test can be described thus: Inhibition of [3H]PDBu binding to C1b domain of protein kinase C delta with phosphatidylserine. In a few lines: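 δC1b domain as GST fusion, expressed in BL-21 (DE3) E. coli and spin-purified. Assay buffer 50 mM Tris-HCl pH 7.4 with 100 μg/ml phosphatidylserine, 4 mg/ml bovine IgG and 1 mM EGTA, plus [3H]PDBu and varied competitor. Incubated 10 min at 18 °C, then precipitated with PEG and pellet counted. Specific binding is total minus binding with 64 μM cold PDBu. Ki reported.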

Test [3] deals with T1, Protein kinase C delta type. The test is described as follows: Inhibition of [3H]-PDBu binding to C1b domain of protein kinase C delta without phosphatidylserine. In short, it runs like this:
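GST-tagged δC1b expressed in BL-21 (DE3) E. coli and purified on glutathione spin columns, purity checked by SDS-PAGE. Competition with [3H]PDBu run in 50 mM Tris-HCl pH 7.4, 4 mg/ml bovine IgG, 1 mM EGTA, no phosphatidylserine, 10 min at 18 °C. Bound ligand separated by PEG precipitation on ice and counted by scintillation. Nonspecific binding taken with 64 μM unlabeled PDBu. Ki derived.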

T1 sequence (Q05655 whole entry, the tested form may be a part): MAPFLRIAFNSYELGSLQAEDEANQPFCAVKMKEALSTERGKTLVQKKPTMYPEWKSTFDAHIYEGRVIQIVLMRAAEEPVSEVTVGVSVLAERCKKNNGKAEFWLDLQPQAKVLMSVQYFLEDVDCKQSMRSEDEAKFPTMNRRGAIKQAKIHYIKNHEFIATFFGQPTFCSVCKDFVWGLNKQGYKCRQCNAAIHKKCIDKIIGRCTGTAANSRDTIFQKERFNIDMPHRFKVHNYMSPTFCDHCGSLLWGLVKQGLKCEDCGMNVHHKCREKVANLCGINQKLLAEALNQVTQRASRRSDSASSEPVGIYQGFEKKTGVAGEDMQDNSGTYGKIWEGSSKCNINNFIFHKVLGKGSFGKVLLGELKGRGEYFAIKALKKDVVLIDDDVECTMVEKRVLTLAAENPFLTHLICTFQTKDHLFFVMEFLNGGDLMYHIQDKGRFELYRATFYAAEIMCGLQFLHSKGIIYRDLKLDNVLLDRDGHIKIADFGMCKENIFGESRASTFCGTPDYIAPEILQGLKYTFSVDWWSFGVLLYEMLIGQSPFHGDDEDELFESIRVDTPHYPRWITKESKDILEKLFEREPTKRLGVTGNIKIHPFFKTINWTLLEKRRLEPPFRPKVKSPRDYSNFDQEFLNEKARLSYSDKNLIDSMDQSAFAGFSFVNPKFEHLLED

`CC(C)CC(C/C=C1/CC(CO)(COCC(C)(C)C)OC1=O)CC(C)C` (stereo unspecified): the inhibition constant (Ki) – broadly, a dissociation constant, usually derived from enzyme kinetics or from competition with a known ligand – in test [1] is 5.87 µM; in test [2], 2.14 µM.

On to `CC(C)CC(C/C=C1\CC(CO)(COC(=O)C(C)(C)C)OC1=O)CC(C)C` (stereo unspecified), for which the results for the Ki in test [1] and in test [3] were 0.00325 µM and 0.103 µM, respectively.

Consider `CC(C)CC(C/C=C1\CC(CO)(COC(=S)C(C)(C)C)OC1=O)CC(C)C` (stereo unspecified), for which the results for the inhibition constant Ki in test [1], in test [2] and in test [3] were 0.113 µM, 0.0206 µM and 0.606 µM, respectively.

As to `CC(C)CC(C/C=C1\CC(CO)(COC(=O)C(C)(C)C)OC1=S)CC(C)C` (stereo unspecified), the Ki turned out to be 0.0237 µM in test [1], 0.00313 µM in test [2] and 0.173 µM in test [3].

For the compound `CC(C)CC(C/C=C1\CC(CO)(COCC(C)(C)C)OC1=O)CC(C)C` (stereo unspecified), the Ki in test [1] was determined as 14.3 µM; in test [2] it was 1.89 µM; in test [3], 101 µM.

As for `CC(C)CC(C/C=C1/COC(CO)(COC(=O)C(C)(C)C)C1)CC(C)C` (stereo unspecified), the Ki is 0.622 µM in test [1], 0.219 µM in test [2] and 6.62 µM in test [3].
